Measured values as given in ChEMBL document CHEMBL1671623, “Identification and biochemical characterization of small-molecule inhibitors of west nile virus serine protease by a high-throughput screen” (Antimicrob Agents Chemother, 2008).
One block for each compound: values may come before it. Active and inactive are the calls of the source. No cut-off for these calls is given here. Peptide text beside a SMILES is read from it. * marks the point of attachment. AMC = Cc1cc(=O)oc2cc(N*)ccc12; Boc = CC(C)(C)OC(=O)*

Tests used:
[1] = Inhibition of Dengue virus 2 New Guinea C NS2BH/NS3 serine protease after 15 mins by spectrofluorometer in presence of Boc-Gly-Arg-Arg-AMC; parameters: species or system dengue virus type 2
Outline: (§1)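 His-tagged NS2BH/NS3 complex expressed in E. coli and purified by Talon affinity and Sephadex G-75. 67 nM protease preincubated 15 min at room temperature with 50 µM inhibitor in 200 mM Tris-HCl pH 9.5, 6 mM NaCl, 30% glycerol. Substrate added at 100 µM final (Boc-GKR-AMC for WNV, Boc-GRR-AMC for DENV2) for 15 min. AMC fluorescence read at ex 390/em 465 nm. Activity expressed as percent of no-inhibitor control; triplicate.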

[2] = Inhibition of West Nile virus EG101 NS2BH/NS3 serine protease after 15 mins using Boc-Gly-Lys-Arg-AMC substrate by spectrofluorometry; outline: as §1
Vero = experiment: (§2) Cytotoxicity against African green monkey Vero cells after 24 hrs by Cell Titer-Glo assay; assay type: cell-based; conditions: chlorocebus sabaeus, vero, 24 h
Outline: (§3)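 Vero cells seeded at 5,000 cells/well and grown 24 h at 37°C, 5% CO2. Compound added in triplicate in DMEM with 10% FBS and incubated a further 24 h. Viability read by CellTiter-Glo luminescence. Cytotoxicity expressed relative to no-compound wells; CC50 taken from the dose curve; two independent experiments.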

West Nile virus [3] = experiment: Inhibition of West Nile virus EG101 NS2BH/NS3 serine protease after 15 mins using Z-Val-Lys-Arg-MNA substrate assessed as increase in apparent Km/apparent Vmax ratio of substrate by Sigma plot
Outline: (§4)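 Steady-state kinetics with purified NS2BH/NS3 protease. Enzyme preincubated 15 min at room temperature with inhibitor at 0, 1.5, 2.5, 5 or 10 µM. Substrate then added at eight concentrations (10–400 µM) for 15 min. AMC or MNA fluorescence converted to rate via a standard curve. Kmapp/Vmaxapp and 1/Vmaxapp plotted against inhibitor concentration; Ki from kinetic fitting; repeated three times.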

[4] = Selectivity index, ratio of CC50 for African green monkey Vero cells to EC50 for West Nile virus EG101; assay type: toxicity, cell-based; conditions: read-out: Selectivity Index
West Nile virus [5] = experiment: Antiviral activity against West Nile virus EG101 infected in Vero cells assessed as inhibition of viral replication measured 72 hrs post infection by luciferase reporter gene assay; assay type: functional, organism-based
Outline: (§5)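 Vero cells pretreated 30 min with twofold serial dilutions of inhibitor in MEM with 10% FBS and 1% penicillin-streptomycin. Then infected with WNV reporter virus particles carrying a Renilla luciferase subgenomic replicon (approx. 1 x 10^4 RVPs, MOI 0.5 to 1.0). Lysates assayed for luciferase. EC50 from variable-slope sigmoidal nonlinear regression; triplicate.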

West Nile virus [6] = experiment: Antiviral activity against West Nile virus EG101 infected in Vero cells assessed as inhibition of viral replication measured 48 hrs post infection by luciferase reporter gene assay; assay type: functional, organism-based; outline: as §5
[7] = Inhibition of protease activity of trypsin using Z-Gly-Pro-Arg-pNA substrate
Outline: (§6)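 Trypsin (67 nM) or factor Xa (25 nM) preincubated 15 min at room temperature with 50 µM inhibitor in 200 mM Tris-HCl pH 9.5, 6 mM NaCl, 30% glycerol. Substrate added at 100 µM for 15 min: Z-Gly-Pro-Arg-pNA for trypsin, read by absorbance at 405 nm; Boc-Ile-Glu-Gly-Arg-AMC for factor Xa, read by fluorescence. Aprotinin as positive control; triplicate.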

West Nile virus [8] = experiment: Antiviral activity against West Nile virus EG101 infected in Vero cells assessed as inhibition of viral replication measured 24 hrs post infection by luciferase reporter gene assay; assay type: functional, organism-based; outline: as §5
[9] = as §2; assay type: cell-based; conditions: chlorocebus sabaeus, Vero cells; outline: as §3
West Nile virus [10] = experiment: Inhibition of West Nile virus EG101 NS2BH/NS3 serine protease after 15 mins using Boc-Gly-Lys-Arg-AMC substrate assessed as increase in apparent Km/apparent Vmax ratio of substrate by Sigma plot; outline: as §4
[11] = target: Coagulation factor X (Homo sapiens) (UniProt P00742); experiment: Inhibition of protease activity of factor 10a using Boc-Ile-Glu-Gly-Arg-AMC substrate; outline: as §6
Coagulation factor X (Homo sapiens), sequence (P00742 41-179 limits assumed): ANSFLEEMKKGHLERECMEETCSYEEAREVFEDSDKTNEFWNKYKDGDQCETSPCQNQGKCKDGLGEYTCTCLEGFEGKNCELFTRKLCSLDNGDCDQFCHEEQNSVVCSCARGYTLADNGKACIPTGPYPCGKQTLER
Coagulation factor X (Homo sapiens), sequence (P00742 235-488 limits assumed): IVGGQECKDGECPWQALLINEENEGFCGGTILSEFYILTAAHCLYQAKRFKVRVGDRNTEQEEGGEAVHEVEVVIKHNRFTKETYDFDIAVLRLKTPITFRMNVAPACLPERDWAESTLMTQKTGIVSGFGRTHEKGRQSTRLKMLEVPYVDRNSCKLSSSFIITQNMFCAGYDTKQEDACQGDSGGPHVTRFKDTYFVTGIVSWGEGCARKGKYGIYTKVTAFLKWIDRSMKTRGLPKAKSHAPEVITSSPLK

Structure (SMILES): COc1cccc(C(NC(=O)c2ccccc2)c2ccc3cccnc3c2O)c1 (configuration not stated)
Ki [1]: 28.6 µM
Ki [2]: 3.2 µM
Activity (Vero): Toxic

Structure (SMILES): CCn1c(SCC(=O)c2ccccc2)nc2ccccc2c1=O
Ki [1]: 17 µM
Ki [2]: 37.3 µM

Km (West Nile virus [3]): 737 µM
Structure (SMILES): Cc1cc(=O)oc2cc(NC(=O)[C@H](CCCNC(=N)N)NC(=O)[C@H](CCCCN)NC(=O)CNC(=O)OC(C)(C)C)ccc12 (Boc-Gly-Lys-Arg-{AMC})

EC50 (West Nile virus [6]): 1400 nM
inhibition [7]: inactive
inhibition (West Nile virus [3]): Active
inhibition (West Nile virus [10]): Active
inhibition [11]: inactive
Structure (SMILES): Oc1ccccc1C(Nc1nccs1)c1ccc2cccnc2c1O (configuration not stated)
selectivity ratio [4]: 100
Ki [1]: 30.2 µM
Ki [2]: 3.4 µM
inhibition (West Nile virus [5]): Active
inhibition (West Nile virus [8]): Active
CC50 at 24 h [9]: 140 µM
